Laboratory results as given in ChEMBL document CHEMBL4513216, “Probing the Open Global Health Chemical Diversity Library for Multistage-Active Starting Points for Next-Generation Antimalarials” (ACS Infect Dis, 2020).

Assay: Toxicity liver stage against HepG2, at 10uM
Assay type: cell-based
Set-up: test concentration 10 uM, cell line HepG2-A16-CD81EGFP
Conditions: human, HepG2-A16-CD81EGFP cells; read-out: INHIBITION
Outline: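 Uninfected HepG2-A16-CD81EGFP cells, 3 × 10^3 per well, 1536-well, plated on prespotted compound at 10 μM final, parasite-free screening media added to match infected plates; puromycin 10 μM positive, DMSO 0.5% negative; run in parallel with 48 h PbLuc assay at 37 °C, 5% CO2; viability by CellTiter-Glo luminescence, normalized to controls.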

CSc1ncc(C(=O)N2CCN(c3ccccc3C)CC2C)cn1 (stereo not given) gave a cytotoxicity at 10 µM of 0.642%.
Work on Cc1noc(C)c1CC(=O)N1CCCC(Cn2ccnc2C)C1 (stereo not given) yielded a cytotoxicity at 10 µM of -3.6%.
Work on Cc1cc(N2CCC3(CCCN(C4CCOCC4)C3=O)C2)ccn1 (stereo not given) yielded a cytotoxicity at 10 µM of -134%.
With Cc1cc(CN(C)C2CCN(c3cccc(-c4cscn4)c3)CC2)on1 the cytotoxicity at 10 µM was -0.371%.
Work on Cc1nc(C)c(C)c(NCc2cnn3cccnc23)n1 yielded a cytotoxicity at 10 µM of 15.5%.
Molecule O=c1cnc2ccccc2n1CCCn1cccn1 has a cytotoxicity at 10 µM of -26.4%.
With CC(=O)N1CCc2c(nc(N(C)C)nc2NCCC2CCCCO2)C1 (stereo not given) the cytotoxicity at 10 µM was 5.22%.
Molecule O=C(Cn1ccnc1)N1CCCC(OCc2cccnc2)C1 (stereo not given) has a cytotoxicity at 10 µM of 2.03%.
COc1ccc(CCC(C)Nc2cccc(SC)c2)cc1 (stereo not given) showed a cytotoxicity at 10 µM of -1.11%.
In the case of Cc1nc(CN(C)Cc2cn[nH]c2-c2ccc(F)cc2)c[nH]1, the cytotoxicity at 10 µM is reported as -17.8%.
For O=C(NCc1nnnn1-c1ccccc1)c1ccc(C2CCCO2)s1 (stereo not given), the cytotoxicity at 10 µM was 0.363%.
Cc1nonc1C1CCCN1C(=O)c1cc2n(n1)CCCNC2 (stereo not given) showed a cytotoxicity at 10 µM of -7.73%.
Molecule Cc1nnsc1C(=O)NCc1cccnc1N(C)Cc1ccccc1 has a cytotoxicity at 10 µM of -6.91%.
CSc1ccccc1C(=O)N1C[C@@H](N(C)C)[C@H](c2ccc(C)cc2)C1 gave a cytotoxicity at 10 µM of -7.02%.
CS(=O)(=O)N1CCOC(CNC(=O)c2cccc(C#N)c2)C1 (stereo not given) gave a cytotoxicity at 10 µM of -5.69%.
With O=C(c1ccc(Cl)s1)N1CCCn2nc(CN3CC[C@H](F)C3)cc2C1 the cytotoxicity at 10 µM was -1.44%.
Cc1ccc(C(=O)N2CC(C)(C)[C@@](C)(O)C2)cc1N1CCNC1=O showed a cytotoxicity at 10 µM of -2.76%.
Work on CCOc1ccnc(N[C@@H](Cc2ccccc2)C(N)=O)n1 yielded a cytotoxicity at 10 µM of 10.7%.
With Cc1cccc(C)c1-c1cc(NCCO)nc2[nH]ccc12 the cytotoxicity at 10 µM was 52.4%.
In the case of CCn1c(CC2CCNCC2)nn(Cc2ccc(C(=O)NC)o2)c1=O, the cytotoxicity at 10 µM is reported as 9.17%.
CCc1c(C)nc(C)nc1N1C[C@@H](CN(C)C)[C@@H](CO)C1 showed a cytotoxicity at 10 µM of -0.247%.
Work on CCN(C)C(=O)c1cccc(S(=O)(=O)NCCc2nc(C)cc(=O)[nH]2)c1 yielded a cytotoxicity at 10 µM of -39.9%.
Molecule CCN1CC(C(=O)NCCn2cccc2)CCC1=O (stereo not given) has a cytotoxicity at 10 µM of -1.64%.
For O=C1CN(Cc2ccc(-c3ccccc3C(=O)O)cc2)CCN1, the cytotoxicity at 10 µM was -1.88%.
In the case of COc1ccc(-c2nnc(CN3CCCC3Cn3cncn3)o2)cc1 (stereo not given), the cytotoxicity at 10 µM is reported as 3.02%.
CCOc1cccc(CNC(=O)N2CCC(Cc3cnn(C)c3)C2)c1 (stereo not given) gave a cytotoxicity at 10 µM of -3.16%.
In the case of CC(C)COC(C)C(=O)NCc1ccc(-n2cncn2)nc1 (stereo not given), the cytotoxicity at 10 µM is reported as -5.65%.
Molecule Cc1ccccc1C1(C(=O)NCCN2CCCC2)CCOCC1 has a cytotoxicity at 10 µM of -7.54%.
O=C(Cc1ccccc1Cl)N1CCCC(n2cncn2)C1 (stereo not given) showed a cytotoxicity at 10 µM of -11.1%.
CCn1cc(CN2CCCN(C(=O)Cc3cccs3)CC2)cn1 gave a cytotoxicity at 10 µM of -2.76%.
For CS(=O)(=O)c1ccc(C(O)CN2CCC(c3ccn[nH]3)CC2)cc1 (stereo not given), the cytotoxicity at 10 µM was -12.1%.
For Cc1cc(C)n(CC2CCCN2C(=O)c2cc[nH]n2)n1 (stereo not given), the cytotoxicity at 10 µM was -3.8%.
Molecule COc1ncccc1NC(=O)NCC(O)c1ccc(F)cc1F (stereo not given) has a cytotoxicity at 10 µM of 30.9%.
O=C(CCOCc1ccccc1)N1CCCC1c1noc(C2CC2)n1 (stereo not given) gave a cytotoxicity at 10 µM of -4.74%.
For CCc1nccn1C1CCCN(C(=O)c2cnn(C)c2C2CC2)C1 (stereo not given), the cytotoxicity at 10 µM was -12.8%.
Work on COc1ccc(-n2ccc(C(=O)NCCN3CCCCC3C)n2)cc1 (stereo not given) yielded a cytotoxicity at 10 µM of -8.43%.
In the case of CCN1CCC2(CC1)OCCN2C(=O)c1ccc(OC)c(Cl)c1, the cytotoxicity at 10 µM is reported as 9.55%.
Molecule COc1ccc(C(C)N(C)Cc2c(C3CC3)[nH]c3ncccc23)cc1 (stereo not given) has a cytotoxicity at 10 µM of -2.45%.
Molecule CCn1ncc2c1CN(C(=O)c1cscn1)CC2COC (stereo not given) has a cytotoxicity at 10 µM of -79.1%.
In the case of Cc1occc1C(=O)N1Cc2nccn2CC(CN(C)C)C1 (stereo not given), the cytotoxicity at 10 µM is reported as -97.7%.
In the case of O=c1ccc2c([nH]1)CCC(NCc1ccc(F)cc1)C2 (stereo not given), the cytotoxicity at 10 µM is reported as -1.87%.
With CCN1C[C@H]2C3(CCN(S(C)(=O)=O)CC3)CC[C@@]2(C(=O)N(C)C)C1 the cytotoxicity at 10 µM was -107%.
For Cc1cc(CN2C[C@@H]3COC[C@]3(CNC(=O)N(C)C)C2)no1, the cytotoxicity at 10 µM was -71.4%.
In the case of Cc1sc(Br)cc1S(=O)(=O)NCCN, the cytotoxicity at 10 µM is reported as -6.69%.
For Cc1oncc1C(=O)N1CCOCC2(CCN(c3ccccn3)C2)C1 (stereo not given), the cytotoxicity at 10 µM was -68.3%.
In the case of O=C(O)CN1CCCC2(CCN2Cc2cccc(F)c2)C1 (stereo not given), the cytotoxicity at 10 µM is reported as -108%.
For O=C(c1ccccc1F)N1CCC2(CC1)CC(N1CCCC1)CO2 (stereo not given), the cytotoxicity at 10 µM was -120%.
Work on Cc1cc(CN2C[C@@H]3COC[C@H](C(=O)N4CCCCO4)[C@@H]3C2)oc1C yielded a cytotoxicity at 10 µM of -74.1%.
CNC(=O)[C@@H](CC(C)C)N1CCC[C@H]1C(=O)N(C)Cc1cccnc1 showed a cytotoxicity at 10 µM of 3.95%.
For CNC(=O)CC1CC2(CCN(CC3CC3)CC2)Oc2ccccc21 (stereo not given), the cytotoxicity at 10 µM was -0.0368%.
c1cncc(CN2CC[C@H]3O[C@@H](COCC4CC4)CC[C@H]32)c1 showed a cytotoxicity at 10 µM of 2.19%.
Work on CC(C)c1nc(C(=O)N2C[C@@H]3CC[C@H]2CN(C2CCOCC2)C3)cs1 yielded a cytotoxicity at 10 µM of 5.31%.
In the case of O=C(Nc1ccccc1)N1C2CCC(O)(CC2)C1CO (stereo not given), the cytotoxicity at 10 µM is reported as -5.2%.
With CCc1cc(N[C@@H]2C[C@@H]3CC[C@H]2C3)n2nccc2n1 the cytotoxicity at 10 µM was -2.24%.
Cc1noc(C)c1CN1C(=O)[C@@H]2CC[C@H]1CN(C(=O)c1cscn1)C2 showed a cytotoxicity at 10 µM of -10.6%.
